This passage reports RatioLC50, CC50 and MIC results from ChEMBL document CHEMBL3763095, “Naphtho[1',2':4,5]imidazo[1,2-a]pyridine-5,6-diones: Synthesis, enzymatic reduction and cytotoxic activity” (Bioorg Med Chem Lett, 2016).

≈ marks a conversion by molar mass, not a printed value.

The subject of data set [1] is A549. The experiment in a line: Ratio of LC50 for human A549 cells expressing NQO1 in presence of NQO1 inhibitor dicoumarol to LC50 for human A549 cells expressing NQO1 in absence of NQO1 inhibitor dicoumarol. It counts as functional.
The nature of data set [2]: Cytotoxicity against NQO1-deficient human HL60 cells assessed as cell viability after 24 hrs by MTT assay. It counts as cell-based, HL-60. Conditions: read-out: LC50. The gist of the method:
(§1)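 Cells exposed to the quinones for 24 h, then survival read by MTT assay. Viability expressed as percent of solvent-treated control cells. LC50 (concentration causing 50% lethal effect) obtained from logistic dose-response curves.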
(Tetrazolium dyes change colour on reduction, which living cells bring about.)

Data set [3] relates to MCF7. The experiment in a line: Cytotoxicity against human MCF7 cells expressing NQO1 assessed as cell viability after 24 hrs by MTT assay. It counts as functional. Conditions: MCF7, 24 h, read-out: LC50 (the source's name). In a few lines: as §1
The subject of data set [4] is MCF7. The experiment in a line: Ratio of LC50 for human MCF7 cells expressing NQO1 in presence of NQO1 inhibitor dicoumarol to LC50 for human A549 cells expressing NQO1 in absence of NQO1 inhibitor dicoumarol. It counts as functional.
Data set [5] deals with A549. The experiment in a line: Cytotoxicity against human A549 cells expressing NQO1 assessed as cell viability after 24 hrs by MTT assay. Conditions: A549, 24 h, read-out: LC50 (the source's name). It counts as functional. In a few lines: as §1
Another data set relates to Staphylococcus aureus. The experiment in a line: Antibacterial activity against Staphylococcus aureus ATCC 25923 after 16 hrs by two-fold microdillution method. It counts as functional. The note with it: ATCC 25923, 16 h.

In the case of `O=C1C(=O)c2c(nc3ccccn23)-c2ccc([N+](=O)[O-])cc21`, the RatioLC50 in the data set on A549 [1] amounted to 3.3; in the data set with MCF7 [4], 3.6. Besides, the CC50 at 24 h in data set [2] is greater than 15000 nM. For the same compound, the CC50 in the data set with MCF7 [3] worked out at 280 nM; in the data set on A549 [5], 120 nM.

In the case of `O=C1C(=O)c2c(nc3ccc(Br)cn23)-c2ccccc21`, the CC50 at 24 h in data set [2] was greater than 15000 nM. In the data set on Staphylococcus aureus, inhibition of growth (MIC) required 6.1 µM (≈ 2 µg/mL). Moreover, the CC50 with MCF7 [3] amounted to 1390 nM; with A549 [5] it was 3930 nM.

As to `O=C1C(=O)c2c(nc3ccc(C(F)(F)F)cn23)-c2ccccc21`, the CC50 at 24 h in data set [2] was greater than 15000 nM. Moreover, 6.3 µM (≈ 1.99 µg/mL) was the least that counted as inhibitory in the data set on Staphylococcus aureus (MIC). In addition, the CC50 was 3780 nM with MCF7 [3] and 900 nM in the data set with A549 [5].

For `O=C1C(=O)c2c(nc3ccc(F)cn23)-c2ccccc21`, the CC50 at 24 h in data set [2] is 13000 nM. Moreover, inhibition of growth with Staphylococcus aureus (MIC) required 15 µM (≈ 3.99 µg/mL). The CC50 in the data set on MCF7 [3] amounted to 1320 nM; in the data set with A549 [5], 2030 nM.

On to `O=C1C(=O)c2c(nc3ncccn23)-c2ccccc21`, for which the CC50 at 24 h in data set [2] is greater than 15000 nM. For the same compound, the minimal inhibitory concentration (MIC) (in general, the least concentration at which growth counts as inhibited) with Staphylococcus aureus was determined as 8 µM (≈ 1.99 µg/mL). Further, the values for the CC50 in the data set with MCF7 [3] and in the data set on A549 [5] were 800 nM and 1600 nM, respectively.

`O=C1C(=O)c2c(nc3ccc([N+](=O)[O-])cn23)-c2ccccc21`: the CC50 at 24 h in data set [2] is greater than 15000 nM. For the same compound, the CC50 in the data set on MCF7 [3] was determined as 1700 nM; in the data set on A549 [5] it was 2300 nM.

Turning to `O=C1C(=O)c2c(nc3ccccn23)-c2ccccc21`, the values for the RatioLC50 with A549 [1] and in the data set on MCF7 [4] were 3.1 and 2.3, respectively. For the same compound, in data set [2], the CC50 at 24 h was greater than 15000 nM. Further, in the data set with Staphylococcus aureus, 16.1 µM (≈ 4 µg/mL) was the least that counted as inhibitory (MIC). Moreover, the CC50 in the data set with MCF7 [3] stood at 510 nM; in the data set with A549 [5], 670 nM.

As to `Cc1ccn2c3c(nc2c1)-c1ccccc1C(=O)C3=O`, the CC50 at 24 h in data set [2] is greater than 15000 nM. Further, in the data set with Staphylococcus aureus, the lowest concentration to inhibit growth (MIC) was 15.2 µM (≈ 3.99 µg/mL). Also, the CC50 was 1250 nM in the data set with MCF7 [3] and 1500 nM with A549 [5].

Turning to `Cc1cccn2c3c(nc12)-c1ccccc1C(=O)C3=O`, the CC50 at 24 h in data set [2] was greater than 15000 nM. In the data set with Staphylococcus aureus, the MIC worked out at 15.2 µM (≈ 3.99 µg/mL). Besides, the CC50 in the data set on MCF7 [3] came out at 1700 nM; in the data set with A549 [5] it was 3400 nM.

With `Cc1ccc2nc3c(n2c1)C(=O)C(=O)c1ccccc1-3`, the CC50 at 24 h in data set [2] is greater than 15000 nM. In the data set on Staphylococcus aureus, this compound had an MIC of 15.2 µM (≈ 3.99 µg/mL). In addition, the values for the CC50 with MCF7 [3] and in the data set with A549 [5] were 3940 nM and 8340 nM, respectively.

As to `O=C1C(=O)c2c(nc3ccc4ccccc4n23)-c2ccccc21`, in data set [2], the CC50 at 24 h was greater than 15000 nM. Further, the CC50 with MCF7 [3] and with A549 [5] was greater than 15000 nM in each case.

As for `O=C1C(=O)c2c(nc3ccc(Cl)cn23)-c2ccccc21`, the CC50 at 24 h in data set [2] came out at 10000 nM. In the data set with Staphylococcus aureus, this compound gave an MIC of 7 µM (≈ 1.98 µg/mL). Also, the CC50 with MCF7 [3] worked out at 3410 nM; in the data set with A549 [5], 2060 nM.

For the compound `COc1ccc2nc3c(n2c1)C(=O)C(=O)c1ccccc1-3`, the CC50 at 24 h in data set [2] is greater than 15000 nM. In the data set with Staphylococcus aureus, this compound returned an MIC of 14.3 µM (≈ 3.98 µg/mL). Moreover, the results for the CC50 in the data set with MCF7 [3] and in the data set on A549 [5] were 2100 nM and 3350 nM, respectively.

In the data set on Staphylococcus aureus, `CC1(C)S[C@@H]2[C@H](NC(=O)[C@H](N)c3ccc(O)cc3)C(=O)N2[C@H]1C(=O)O` [AMOXICILLIN] registered an MIC of 0.3 µM (≈ 0.11 µg/mL).

In the case of `COc1cccc2c1C(=O)c1c(O)c3c(c(O)c1C2=O)C[C@@](O)(C(=O)CO)C[C@@H]3O[C@H]1C[C@H](N)[C@H](O)[C@H](C)O1` [DOXORUBICIN], in data set [2], the CC50 at 24 h stood at 370 nM. For the same compound, the results for the CC50 in the data set with MCF7 [3] and in the data set with A549 [5] were 1560 nM and 1170 nM, respectively.

Consider `CN[C@@H]1[C@H](O[C@H]2[C@H](O[C@H]3[C@H](O)[C@@H](O)[C@H](N=C(N)N)[C@@H](O)[C@@H]3N=C(N)N)O[C@@H](C)[C@]2(O)C=O)O[C@@H](CO)[C@H](O)[C@H]1O` [STREPTOMYCIN], for which it took 5.4 µM (≈ 3.14 µg/mL) to inhibit growth in the data set on Staphylococcus aureus (MIC).
